Laboratory results: ChEMBL document CHEMBL4340551, “Design, synthesis and preliminary bioactivity studies of indomethacin derivatives as Bcl-2/Mcl-1 dual inhibitors” (Bioorg Med Chem, 2019)

Columns and labels:
[1] = target: T1, Apoptosis regulator Bcl-2 (Homo sapiens, UniProt P10415); assay: Inhibition of 5-FAM-tagged Bid-BH3 peptide binding to Bcl2 (unknown origin) by fluorescence polarization assay
[2] = target: T1, Apoptosis regulator Bcl-2; assay: Potency index, ratio of Ki for UMI77 to Ki for test compound for inhibition of 5-FAM-tagged Bid-BH3 peptide binding to Bcl2 (unknown origin) by fluorescence polarization assay
[3] = test system: Jurkat; assay: Antiproliferative activity against human Jurkat cells assessed as reduction in cell growth incubated for 48 hrs by MTT assay; assay type: functional, cell-based
Summary of the method: (§1)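 PC-3, Jurkat and K562 cells grown in RPMI 1640 with 10% FBS at 37°C, 5% CO2. Cells seeded at 2000-4000 per well and left 8 h before compound addition at a range of concentrations. Exposure 48 h, then 0.5% MTT solution for 4 h. Formazan dissolved in DMSO and absorbance read at 570 nm. IC50 derived from concentrations and inhibitory ratios.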

[4] = target: Induced myeloid leukemia cell differentiation protein Mcl-1 (Homo sapiens, UniProt Q07820); assay: Inhibition of 5-FAM-tagged Bid-BH3 peptide binding to Mcl1 (unknown origin) by fluorescence polarization assay
Summary of the method: (§2)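 Competitive fluorescence polarization in which compounds displace labelled Bid-BH3 peptide from the Bcl-2 family protein, read as a fall in mP. IC50 taken from mP versus concentration. Ki calculated from IC50, Kd, and the peptide and protein concentrations.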

[5] = test system: K562; assay: Antiproliferative activity against human K562 cells assessed as reduction in cell growth incubated for 48 hrs by MTT assay; assay type: functional, cell-based; details: K562, 48 h; summary of the method: as §1
[6] = target: Bcl-2-like protein 1 (Homo sapiens, UniProt Q07817); assay: Inhibition of 5-FAM-tagged Bid-BH3 peptide binding to Bcl-XL (unknown origin) by fluorescence polarization assay; summary of the method: as §2
[7] = target: T1, Apoptosis regulator Bcl-2; assay: Potency index, ratio of Ki for WL276 to Ki for test compound for inhibition of 5-FAM-tagged Bid-BH3 peptide binding to Bcl2 (unknown origin) by fluorescence polarization assay
[8] = test system: PC-3; assay: Antiproliferative activity against human PC3 cells assessed as reduction in cell growth incubated for 48 hrs by MTT assay; assay type: functional, cell-based; details: PC-3, 48 h; summary of the method: as §1
[9] = test system: Jurkat; assay: Induction of apoptosis in human Jurkat cells assessed as necrotic cells level at 20 uM incubated for 48 hrs by annexin-V/FITC and propidium iodide staining based flow cytometry (reference value: 6.29%); assay type: functional
[10] = test system: Jurkat; assay: Induction of apoptosis in human Jurkat cells assessed as late apoptotic cells level at 20 uM incubated for 48 hrs by annexin-V/FITC and propidium iodide staining based flow cytometry (reference value: 6.29%); assay type: functional
[11] = test system: Jurkat; assay: Induction of apoptosis in human Jurkat cells assessed as necrotic cells level at 40 uM incubated for 48 hrs by annexin-V/FITC and propidium iodide staining based flow cytometry (reference value: 6.29%); assay type: functional
[12] = test system: Jurkat; assay: Induction of apoptosis in human Jurkat cells assessed as late apoptotic cells level at 40 uM incubated for 48 hrs by annexin-V/FITC and propidium iodide staining based flow cytometry (reference value: 6.29%); assay type: functional
[13] = test system: Jurkat; assay: Induction of apoptosis in human Jurkat cells assessed as viable cells level at 40 uM incubated for 48 hrs by annexin-V/FITC and propidium iodide staining based flow cytometry (reference value: 86.5%); assay type: functional
[14] = test system: Jurkat; assay: Induction of apoptosis in human Jurkat cells assessed as viable cells level at 20 uM incubated for 48 hrs by annexin-V/FITC and propidium iodide staining based flow cytometry (reference value: 86.5%); assay type: functional
[15] = test system: Jurkat; assay: Induction of apoptosis in human Jurkat cells assessed as early apoptotic cells level at 20 uM incubated for 48 hrs by annexin-V/FITC and propidium iodide staining based flow cytometry (reference value: 7.02%); assay type: functional
[16] = test system: Jurkat; assay: Induction of apoptosis in human Jurkat cells assessed as early apoptotic cells level at 40 uM incubated for 48 hrs by annexin-V/FITC and propidium iodide staining based flow cytometry (reference value: 7.02%); assay type: functional
[17] = target: T1, Apoptosis regulator Bcl-2; assay: Inhibition of 5-FAM-tagged Bid-BH3 peptide binding to Bcl2 (unknown origin) at 100 uM by fluorescence polarization assay relative to untreated control

Chain of Bcl-2-like protein 1 (Q07817 whole entry): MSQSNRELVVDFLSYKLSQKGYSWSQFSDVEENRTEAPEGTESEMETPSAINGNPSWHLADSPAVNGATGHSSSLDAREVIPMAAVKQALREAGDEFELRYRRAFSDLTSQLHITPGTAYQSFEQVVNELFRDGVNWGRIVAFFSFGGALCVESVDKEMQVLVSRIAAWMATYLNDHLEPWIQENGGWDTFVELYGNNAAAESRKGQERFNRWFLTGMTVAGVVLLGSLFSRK
T1 sequence (P10415 whole entry): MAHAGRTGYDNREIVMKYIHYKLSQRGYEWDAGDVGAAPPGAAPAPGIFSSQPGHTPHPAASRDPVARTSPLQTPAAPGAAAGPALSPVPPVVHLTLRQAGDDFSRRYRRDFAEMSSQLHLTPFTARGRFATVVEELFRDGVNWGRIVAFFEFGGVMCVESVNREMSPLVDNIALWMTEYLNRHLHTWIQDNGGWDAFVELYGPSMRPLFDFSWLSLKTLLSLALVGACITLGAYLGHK
Chain of Induced myeloid leukemia cell differentiation protein Mcl-1 (Q07820 whole entry): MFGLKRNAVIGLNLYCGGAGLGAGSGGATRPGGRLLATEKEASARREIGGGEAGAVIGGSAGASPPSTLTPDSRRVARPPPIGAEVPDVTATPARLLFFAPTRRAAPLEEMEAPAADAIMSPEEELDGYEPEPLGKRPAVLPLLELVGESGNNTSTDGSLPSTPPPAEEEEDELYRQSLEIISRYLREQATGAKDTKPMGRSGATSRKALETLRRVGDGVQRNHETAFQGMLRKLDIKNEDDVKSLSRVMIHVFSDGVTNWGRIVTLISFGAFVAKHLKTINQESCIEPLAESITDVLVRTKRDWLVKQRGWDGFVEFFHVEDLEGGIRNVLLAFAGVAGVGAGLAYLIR

COc1ccc2c(c1)c(CC(=O)N[C@@H](Cc1ccc(Br)cc1)C(=O)NS(=O)(=O)c1ccc(Cl)c([N+](=O)[O-])c1)c(C)n2C(=O)c1ccc(Cl)cc1
Ki ([1]; read-out: Ki): 0.59 µM

COc1ccc2c(c1)c(CC(=O)N[C@@H](Cc1c[nH]c3ccccc13)C(=O)NS(=O)(=O)c1ccc(Cl)c([N+](=O)[O-])c1)c(C)n2C(=O)c1ccc(Cl)cc1
Ki ([1]; read-out: Ki): > 5 µM

COc1ccc2c(c1)c(CC(=O)N[C@@H](Cc1ccc(OCc3ccc(C#N)cc3)cc1)C(=O)NS(=O)(=O)c1ccc(Cl)c([N+](=O)[O-])c1)c(C)n2C(=O)c1ccc(Cl)cc1
Ratio Ki [2]: 5 to 6
Ki ([1]; read-out: Ki): 0.47 µM
IC50 [3]: 83.5 µM
Ki [4]: 0.53 µM
IC50 [5]: 49.2 µM
Ki [6]: Not Active
Ratio Ki [7]: 2 to 3
IC50 [8]: 39.3 µM

COc1ccc2c(c1)c(CC(=O)N[C@@H](CCSC)C(=O)NS(=O)(=O)c1ccc(Cl)c([N+](=O)[O-])c1)c(C)n2C(=O)c1ccc(Cl)cc1
Ki ([1]; read-out: Ki): > 5 µM

COc1ccc2c(c1)c(CC(=O)N[C@@H](Cc1ccc(OCc3cccc(C#N)c3)cc1)C(=O)NS(=O)(=O)c1ccc(Cl)c([N+](=O)[O-])c1)c(C)n2C(=O)c1ccc(Cl)cc1
Ratio Ki [2]: 5 to 6
Ki ([1]; read-out: Ki): 0.44 µM
IC50 [3]: 55.2 µM
Ki [4]: 0.48 µM
IC50 [5]: 51.6 µM
Ki [6]: Not Active
Ratio Ki [7]: 2 to 3
IC50 [8]: 38.2 µM

COc1ccc2c(c1)c(CC(=O)N[C@@H](Cc1ccccc1)C(=O)NS(=O)(=O)c1ccc(Cl)c([N+](=O)[O-])c1)c(C)n2C(=O)c1ccc(Cl)cc1
Ki ([1]; read-out: Ki): > 5 µM

COc1ccc2c(c1)c(CC(=O)N[C@@H](Cc1ccc(OC(C)C)cc1)C(=O)NS(=O)(=O)c1ccc(Cl)c([N+](=O)[O-])c1)c(C)n2C(=O)c1ccc(Cl)cc1
Ki ([1]; read-out: Ki): > 5 µM

COc1ccc2c(c1)c(CC(=O)N[C@@H](Cc1ccc(OCc3ccc([N+](=O)[O-])cc3)cc1)C(=O)NS(=O)(=O)c1ccc(Br)cc1)c(C)n2C(=O)c1ccc(Cl)cc1
Ratio Ki [2]: 5 to 6
Ki ([1]; read-out: Ki): 0.63 µM
Ratio Ki [7]: 2 to 3

CCCOc1ccc(C[C@H](NC(=O)Cc2c(C)n(C(=O)c3ccc(Cl)cc3)c3ccc(OC)cc23)C(=O)NS(=O)(=O)c2ccc(Cl)c([N+](=O)[O-])c2)cc1
Ki ([1]; read-out: Ki): 1.3 µM

COc1ccc2c(c1)c(CC(=O)NCC(=O)NS(=O)(=O)c1ccc(Br)cc1)c(C)n2C(=O)c1ccc(Cl)cc1
Ki [1]: Not Active

COc1ccc2c(c1)c(CC(=O)N[C@@H](C)C(=O)NS(=O)(=O)c1ccc(Cl)c([N+](=O)[O-])c1)c(C)n2C(=O)c1ccc(Cl)cc1
Ki [1]: Not Active

COc1ccc2c(c1)c(CC(=O)N[C@@H](CC(C)C)C(=O)NS(=O)(=O)c1ccc(Cl)c([N+](=O)[O-])c1)c(C)n2C(=O)c1ccc(Cl)cc1
Ki ([1]; read-out: Ki): > 5 µM

COc1ccc2c(c1)c(CC(=O)N[C@@H](Cc1ccc(OCc3cccc(C)c3)cc1)C(=O)NS(=O)(=O)c1ccc(Cl)c([N+](=O)[O-])c1)c(C)n2C(=O)c1ccc(Cl)cc1
Ratio Ki [2]: 5 to 6
Ki ([1]; read-out: Ki): 0.43 µM
IC50 [3]: 30.3 µM
Ki [4]: 0.49 µM
IC50 [5]: 38.8 µM
Ki [6]: Not Active
Ratio Ki [7]: 2 to 3
IC50 [8]: 28.6 µM

Cc1ccc(S(=O)(=O)NC(=O)[C@H](Cc2ccccc2)N2C(=O)/C(=C/c3ccc(-c4ccccc4)cc3)SC2=S)cc1
Activity [9]: 0.22%
Ki ([1]; read-out: Ki): 1.5 µM
IC50 [3]: 31.8 µM
Activity [10]: 13.6%
Activity [11]: 0.3%
Ki [4]: 1.1 µM
IC50 [5]: 42.3 µM
Activity [12]: 16.8%
Ki ([6]; read-out: Ki): 1.3 µM
Activity [13]: 65.5%
Activity [14]: 70.7%
Activity [15]: 15.5%
Activity [16]: 17.4%

COc1ccc2c(c1)c(CC(=O)NCC(=O)NS(=O)(=O)c1ccc(Cl)c([N+](=O)[O-])c1)c(C)n2C(=O)c1ccc(Cl)cc1
inhibition [17]: 94%
Ki [1]: Not Active

COc1ccc2c(c1)c(CC(=O)N[C@@H](Cc1ccc(OCc3ccccc3)cc1)C(=O)NS(=O)(=O)c1ccc(Br)cc1)c(C)n2C(=O)c1ccc(Cl)cc1
Ratio Ki [2]: 5 to 6
Ki ([1]; read-out: Ki): 0.53 µM
Ratio Ki [7]: 2 to 3

COc1cccc(COc2ccc(C[C@H](NC(=O)Cc3c(C)n(C(=O)c4ccc(Cl)cc4)c4ccc(OC)cc34)C(=O)NS(=O)(=O)c3ccc(Cl)c([N+](=O)[O-])c3)cc2)c1
Ratio Ki [2]: 5 to 6
Ki ([1]; read-out: Ki): 0.48 µM
IC50 [3]: 35.9 µM
IC50 [5]: 36.2 µM
Ratio Ki [7]: 2 to 3
IC50 [8]: 31.7 µM

COc1ccc(C[C@H](NC(=O)Cc2c(C)n(C(=O)c3ccc(Cl)cc3)c3ccc(OC)cc23)C(=O)NS(=O)(=O)c2ccc(Cl)c([N+](=O)[O-])c2)cc1
Ki ([1]; read-out: Ki): > 5 µM

COc1ccc(C[C@H](NC(=O)Cc2c(C)n(C(=O)c3ccc(Cl)cc3)c3ccc(OC)cc23)C(=O)NS(=O)(=O)c2ccc(Br)cc2)cc1
Ki ([1]; read-out: Ki): > 5 µM

COc1ccc2c(c1)c(CC(=O)N[C@@H](Cc1ccc(OCc3ccc(C)cc3)cc1)C(=O)NS(=O)(=O)c1ccc(Cl)c([N+](=O)[O-])c1)c(C)n2C(=O)c1ccc(Cl)cc1
Ratio Ki [2]: 5 to 6
Ki ([1]; read-out: Ki): 0.56 µM
Ratio Ki [7]: 2 to 3

CCC(C)[C@H](NC(=O)Cc1c(C)n(C(=O)c2ccc(Cl)cc2)c2ccc(OC)cc12)C(=O)NS(=O)(=O)c1ccc(Cl)c([N+](=O)[O-])c1 (some centres not stated)
Ki ([1]; read-out: Ki): 4.9 µM

COc1ccc2c(c1)c(CC(=O)N[C@@H](Cc1ccc(OCc3ccccc3)cc1)C(=O)NS(=O)(=O)c1ccc(Cl)c([N+](=O)[O-])c1)c(C)n2C(=O)c1ccc(Cl)cc1
Ratio Ki [2]: 5 to 6
Ki ([1]; read-out: Ki): 0.52 µM
Ratio Ki [7]: 2 to 3

COc1ccc2c(c1)c(CC(=O)N[C@H](C(=O)NS(=O)(=O)c1ccc(Cl)c([N+](=O)[O-])c1)C(C)C)c(C)n2C(=O)c1ccc(Cl)cc1
Ki [1]: Not Active

COc1ccc2c(c1)c(CC(=O)N[C@@H](Cc1ccccc1)C(=O)NS(=O)(=O)c1ccc(Br)cc1)c(C)n2C(=O)c1ccc(Cl)cc1
Ki ([1]; read-out: Ki): > 5 µM

COc1ccc2c(c1)c(CC(=O)N[C@@H](Cc1ccc(OCc3ccccc3Br)cc1)C(=O)NS(=O)(=O)c1ccc(Cl)c([N+](=O)[O-])c1)c(C)n2C(=O)c1ccc(Cl)cc1
Ratio Ki [2]: 5 to 6
Ki ([1]; read-out: Ki): 0.45 µM
IC50 [3]: 34 µM
Ki [4]: 0.52 µM
IC50 [5]: 41.5 µM
Ki [6]: Not Active
Ratio Ki [7]: 2 to 3
IC50 [8]: 36.1 µM

O=C(O)CSc1cc(NS(=O)(=O)c2ccc(Br)cc2)c2ccccc2c1O
Ki ([1]; read-out: Ki): 2.9 µM
Ki [4]: 0.18 µM
Ki ([6]; read-out: Ki): 7.85 µM

COc1ccc2c(c1)c(CC(=O)N[C@@H](Cc1ccc(OCc3ccc4ccccc4c3)cc1)C(=O)NS(=O)(=O)c1ccc(Cl)c([N+](=O)[O-])c1)c(C)n2C(=O)c1ccc(Cl)cc1
Ratio Ki [2]: 5 to 6
Ki ([1]; read-out: Ki): 0.56 µM
Ratio Ki [7]: 2 to 3

COc1ccc2c(c1)c(CC(=O)N[C@@H](Cc1ccccc1)C(=O)NS(=O)(=O)c1ccccc1)c(C)n2C(=O)c1ccc(Cl)cc1
Ki [1]: Not Active

COc1ccc2c(c1)c(CC(=O)N[C@@H](Cc1ccc(OCc3ccccc3C#N)cc1)C(=O)NS(=O)(=O)c1ccc(Cl)c([N+](=O)[O-])c1)c(C)n2C(=O)c1ccc(Cl)cc1
Ratio Ki [2]: 5 to 6
Ki ([1]; read-out: Ki): 0.67 µM
Ratio Ki [7]: 2 to 3

COc1ccc2c(c1)c(CC(=O)N[C@@H](Cc1ccc(OCc3ccc([N+](=O)[O-])cc3)cc1)C(=O)NS(=O)(=O)c1ccc(Cl)c([N+](=O)[O-])c1)c(C)n2C(=O)c1ccc(Cl)cc1
Ratio Ki [2]: 5 to 6
Ki ([1]; read-out: Ki): 0.51 µM
Ratio Ki [7]: 2 to 3
